Published values pooled from the literature.
Lines come from different studies, so protocols differ.
Cell line: OVCAR-5
Observed: cell growth or viability

CC[C@@H]1C=CC(=O)O[C@@H]1C[C@@H](O)[C@H](C)[C@H](O)[C@@H](C)Cc1ccc(F)cc1 — GI50 (MTT; 48 h): 16.5 nM
COc1cc(-c2ccc(-c3ccc(C(=N)N)nc3)s2)cc(OC)c1OC — GI50 (SRB): 2100 nM
Cc1cc(C)n(C(=S)[S][Au][PH](CCCCCC[PH]([Au][S]C(=S)n2nc(C)cc2C)(c2ccccc2)c2ccccc2)(c2ccccc2)c2ccccc2)n1 — GI50: 1210 nM
COc1ccc(-c2ccc(-c3ccc(C(=N)N)nc3)s2)cc1 — GI50 (SRB): 1670 nM
CC[C@@H]1C=CC(=O)O[C@@H]1C[C@@H](O)[C@H](C)[C@H](OC)[C@@H](C)Cc1ccc(F)cc1 — GI50 (MTT; 48 h): 75.3 nM
COc1ccc(C(=O)/C=C/c2cccc(Cl)c2)cc1S(N)(=O)=O — GI50 (SRB; 48 h): 1900 nM
CCN1CCN(Cc2ccc(Nc3ncc(F)c(-c4cc(F)c5nc(C)n(C(C)C)c5c4)n3)nc2)CC1 — IC50 (CCK-8): 2500 nM
C/C=C/C[C@H](C)[C@@H](OC)[C@@H](C)[C@H](O)C[C@H]1OC(=O)C=C[C@H]1CC — GI50 (MTT; 48 h): 21.9 nM
S=C([S][Au-][P+](CCCCCC[P+]([Au-][S]C(=S)n1cccn1)(c1ccccc1)c1ccccc1)(c1ccccc1)c1ccccc1)n1cccn1 — GI50: 3630 nM
COc1cccc(Oc2ccccc2NC(=O)CNC(=O)c2cccc3ccccc23)c1 — GI50 (SRB; 48 h): 1120 nM
COc1ccccc1/C=C/C(=O)c1ccc(OC)c(S(N)(=O)=O)c1 — GI50 (SRB; 48 h): 2200 nM
